From the RNAGym collection of RNA variant scans (doi:10.1126/science.aae0568)
This sample holds only a part of the variants without activity.

B1: tRNA (parent)
chain: GUUCCGUUGGCGUAAUGGUAACGCGUCUCCCUCCUAAGGAGAAGACUGCGGGUUCGAGUCCCGUACGGAACG

Variants of: B1
Test: yeast fitness relative to wild type (ratio to wild type); higher = fitter; tRNA-Arg(CCU), competitive growth, 37 C, YPD
Outline: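 Gene amplicons from the start population and from each of six end populations were read by 100-nucleotide paired-end sequencing. Those end populations came from pooled Saccharomyces cerevisiae strains carrying tRNA-Arg(CCU) gene variants at the native locus, competed in YPD at 37°C for 24 hours. Fitness relative to wild type was worked out from changes in genotype frequencies. Genotypes needed ≥ 100 starting reads, and estimates < 0.5 were set to 0.5.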

| Variant | yeast fitness |
| --- | --- |
| G23A A40G G41A A45U G51C | ≤ 0.5 |
| G23A C30U U35C C62A | ≤ 0.5 |
| G23A C31G G52A | ≤ 0.5 |
| G23U U32A U53A C55G | ≤ 0.5 |
| C24U C55U | 0.854 |
| C24U C55G | 0.638 |
| G23A C29G A45U C60G C61U | 0.557 |
| C24G C30U C31G G50A | ≤ 0.5 |
| C24A A45G A57U C62U | ≤ 0.5 |
| C24A U26G A43C A70G | ≤ 0.5 |
| C24G C34U U35A C55U | ≤ 0.5 |
| C24U C33G U59C U64A | 0.686 |
| C24U C29A A36G C55G A70C | ≤ 0.5 |
| G23A C33G U47A G68A | 0.539 |
| G23A C46U | 0.646 |
| C24G U54G G63A | 0.553 |
| C24A U26A C55A C66U | ≤ 0.5 |
| C24U C49G G56C G58A G67A | ≤ 0.5 |
| G23C G41C C49U | ≤ 0.5 |
| C24G G38C | 0.566 |
| G23A C27U C60G G67A | 0.549 |
| C24A C30U A45G A57U | 0.6 |
| C24A A42G G63A | ≤ 0.5 |
| C24U G41A C62A | 0.605 |

| Variant | yeast fitness |
| --- | --- |
| C24A C29G A43C A70C | ≤ 0.5 |
| G23A C30U U35C G48C U59A C66U | 0.526 |
| G23A C55U A57C G58A | ≤ 0.5 |
| C24G G44A C46U U53C | ≤ 0.5 |
| G23U C49G A70U | ≤ 0.5 |
| C24U C55G G67A | ≤ 0.5 |
| G23C C27G C61U | ≤ 0.5 |
| G23A C49A U59C C62U A65U A70C | 0.524 |
| C24A A40U C49U C62A C66A | ≤ 0.5 |
| G23C C33U | 0.544 |
| G23U G63C | 0.623 |
| C24U G52A G56A | 0.703 |
| G23A U28C U59C C60G | 0.649 |
| C24U G25C G56A | 0.882 |
| C24G A36G A57G | 0.533 |
| C24U A40C G48A | 0.634 |
| C24U G48A G51A | 0.665 |
| C24A G44A | 0.7 |
| G23A G25A C31U | 0.652 |
| C24U A37U | 0.652 |
| C24A A57U | 0.681 |
| C24G C60A | 0.576 |
| C24G U32C A42G | 0.574 |
| C24A C33G A40C C55U | 0.888 |

| Variant | yeast fitness |
| --- | --- |
| C24U G25A C30U C46A A69U | 0.611 |
| C24U A43C | 0.786 |
| C24G A42C C60U U64A | 0.562 |
| G23C C29U C49A C61U | ≤ 0.5 |
| C24U G25A C30U | 0.684 |
| C24A A36U C55A C66U | ≤ 0.5 |
| C24G C27U C33U G50C C66U | ≤ 0.5 |
| C24U G63C | 0.771 |
| C24U G63A | 0.869 |
| C24G A42G C55G | ≤ 0.5 |
| G23C C31G C60A A70U | 0.554 |
| G23C C24U C46U U47C | 0.684 |
| C24G A37G U59A G67A | 0.548 |
| C24U U26C G58A | 1.01 |
| C24G C30G C62U G68C | ≤ 0.5 |
| G23A C34A | 0.523 |
| C24A A40G C66U | ≤ 0.5 |
| C24U C30A A37G | 0.593 |
| C24U C27A | 0.882 |
| C24U C30U A57C | ≤ 0.5 |
| C24G A57C C61U | ≤ 0.5 |
| C24U A45G A69U | 0.888 |
| C24A C29G A45G | ≤ 0.5 |
| C24U A37G A70U | 0.536 |

| Variant | yeast fitness |
| --- | --- |
| C24U C30G A45C C61G | 0.568 |
| C24G U26A G41C C66U | 0.608 |
| C24A A36C G52C C66U | 0.761 |
| G23A A45U G56A | 0.727 |
| C22U G52A A57U | ≤ 0.5 |
| C24U A65C | 0.739 |
| C24G C29U G51C C66U | ≤ 0.5 |
| C24G C66G G68C | ≤ 0.5 |
| C24A C30U C33A G41C A42U | ≤ 0.5 |
| C24G A70G | 0.564 |
| C24U G39C A70G | ≤ 0.5 |
| C24G C31G G68C | ≤ 0.5 |
| C24A U26G A43C G68C | ≤ 0.5 |
| C24G A40G A42G | 0.54 |
| G23A C30U U35C | ≤ 0.5 |
| C24G C29U C49U | ≤ 0.5 |
| G23A C29G A57G C66G | ≤ 0.5 |
| C24U A36U C46G C62A A69C | ≤ 0.5 |
| C24U C30G G51A C60U G67A | ≤ 0.5 |
| C24U U26C C27A A69U | ≤ 0.5 |
| G23A A43U A65U | ≤ 0.5 |
| G23C U59C | 0.583 |
| C24U C34G U35G G38A A45C | 0.646 |
| C24U A42U C61U | 0.641 |

| Variant | yeast fitness |
| --- | --- |
| C24U C33U C61A A69U | ≤ 0.5 |
| C22U U28G U32A | ≤ 0.5 |
| G23A C30U C55G A57C C61A | ≤ 0.5 |
| C24G C31G G50A | 0.522 |
| G23C C30A U64C | ≤ 0.5 |
| C24A G52A | 0.752 |
| G23C C29U G44A C62U | ≤ 0.5 |
| G23C C55G | ≤ 0.5 |
| C24G A45C C46G C60G A69U | ≤ 0.5 |
| C22U G52A C60U | 0.598 |
| C24A C60U | 0.543 |
| C24A U59A C61U | 0.567 |
| C22U U54A C55U | 0.776 |
| C24G A36U A42U C49G U53A G58A C60A | ≤ 0.5 |
| G23C C49A U59C A69G | ≤ 0.5 |
| C24U G41A C62A A69U | ≤ 0.5 |
| C24U A43U G56A | 0.837 |
| G23A C34U A43U G44C C60U | ≤ 0.5 |
| C24A C29A G44A C46G G50A A65U | 0.556 |
| C24G C34G U47A C49A A65G | ≤ 0.5 |
| C24U C29U C46U | 0.554 |
| C22U U47G | 0.611 |
| C24A C27U A40U A57C | 0.512 |
| G23A C30U U35C G67U A69C | ≤ 0.5 |

| Variant | yeast fitness |
| --- | --- |
| C24G C49G G67A A69C | 0.521 |
| C24U U26G A36G A43G | ≤ 0.5 |
| G23C A42U | 0.65 |
| C24U A45C A69C | 0.619 |
| C22U U26A G67C | ≤ 0.5 |
| C24G C29G G48A | ≤ 0.5 |
| C24G A36U A65G | ≤ 0.5 |
| G23A G52A | 0.546 |
| C24G C34G A70C | ≤ 0.5 |
| C24A C29G U54A | 0.568 |
| C24U G39A A65U | 0.528 |
| G23C G38A | 0.696 |
| G23C C33G A42U | 0.556 |
| G23A C31U A57U | ≤ 0.5 |
| C24G A36U A37C A65C | ≤ 0.5 |
| C24A U32C C62U | ≤ 0.5 |
| G23C A37U C46G | ≤ 0.5 |
| G23A C34A A43U U47C C62G C66A | 0.689 |
| C24G U35G G48C C66U | ≤ 0.5 |
| G23A A42U C61A | ≤ 0.5 |
| G23A A43C C66G | ≤ 0.5 |
| C24G G50A C55U A69C A70U | ≤ 0.5 |
| C24U A37G A45U C55U | 0.708 |
| C22U G52C G68A | ≤ 0.5 |

| Variant | yeast fitness |
| --- | --- |
| G23C U53A A65U | ≤ 0.5 |
| C24U C27G U32C A65U | ≤ 0.5 |
| C24U G44C | 0.825 |
| C22U U28G A45G G67U | ≤ 0.5 |
| C24G C49G G50C | ≤ 0.5 |
| C24U A42U C46A C55U C61G A69C | ≤ 0.5 |
| G23A C29G A45U C62U | ≤ 0.5 |
| C24G C49G G68U | ≤ 0.5 |
| G23C C29G A43U | ≤ 0.5 |
| G23A C30A U64A | ≤ 0.5 |
| C24U C27G C55G G68A | 0.526 |
| G23A G51A C61A C66A | 0.545 |
| G23A C30U C33A A43G G48C A57G | ≤ 0.5 |
| C24U C29G C31U U64A | ≤ 0.5 |
| G23C A70U | 0.717 |
| C24U C49G | 0.724 |
| C24A G68C | 0.643 |
| C24U A70C | 1.04 |
| G23A G39C | 0.752 |
| C24A U26G G56C | ≤ 0.5 |
| G23A C24G A40U A65U | ≤ 0.5 |
| C24G G58C G68A | ≤ 0.5 |
| C24G U28G C29G | ≤ 0.5 |
